# A selection: hits, their analogues and other compounds. The true share with any hit is near 1.5%.
# NR2E3 ag-1: NR2E3 (human) agonism. Q9Y5X4. GST-NR2E3/biotin-RetCOR TR-FRET, 1536-well. inhibition of corepressor binding, % at 4.78 µM. 320,000 tested, 0.12% active. AID 2300;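 active = percent inhibition above the cutoff of mean plus 3 SD of all tested compounds, set per screening campaign, cut at about 20% in these data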;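 note: 0% = DMSO wells and 100% = biotin wells as full block of FRET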
#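 system = GST-tagged NR2E3 plus biotinylated RetCOR corepressor | input = 1.35 nM GST-NR2E3 | also added = 7 nM biotin-RetCOR | schedule = 5 h incubation at 4 °C | measured by = TR-FRET with europium anti-GST and streptavidin-D2, 340 nm excitation | read-out = percent loss of FRET ratio relative to control wells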
# NR2E3 ag-2: agonists of human NR2E3 nuclear receptor | CHO-S Gal4-NCOR/VP16-NR2E3 two-hybrid, luciferase | inhibition of corepressor binding, % at 3.98 µM | 360,000 tested, 0.35% active;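 active = inhibition above the mean of all tested compounds plus 3 SD, cut at about 70% in these data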;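 note: 0% = DMSO with NR2E3 transfected cells and 100% = cells lacking NR2E3 construct; higher means lower luciferase signal from less NR2E3 corepressor binding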
# PG9 binder: small molecules binding HIV-1 gp120 antibody PG9 | 360,000 tested, 0.43% active | TR-FRET gp120-PG9 antibody binding | inhibition, % at 6.7 µM; in the data active = inhibition above about 8.5%
# NR1D1 modulator: modulates human Rev-erb alpha binding to DNA; P20393; Rev-erbα–FITC-DNA binding, fluorescence polarization, 90 min; activity, % at 10 µM; 370,000 tested, 0.79% active;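 active = activity above about 14%, limit read from the data; passing the limit was not always enough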;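 note: 0% = DMSO wells with 35 nM protein and 100% = DMSO wells with 750 nM protein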
# Target sequence (P20393 whole entry, looked up): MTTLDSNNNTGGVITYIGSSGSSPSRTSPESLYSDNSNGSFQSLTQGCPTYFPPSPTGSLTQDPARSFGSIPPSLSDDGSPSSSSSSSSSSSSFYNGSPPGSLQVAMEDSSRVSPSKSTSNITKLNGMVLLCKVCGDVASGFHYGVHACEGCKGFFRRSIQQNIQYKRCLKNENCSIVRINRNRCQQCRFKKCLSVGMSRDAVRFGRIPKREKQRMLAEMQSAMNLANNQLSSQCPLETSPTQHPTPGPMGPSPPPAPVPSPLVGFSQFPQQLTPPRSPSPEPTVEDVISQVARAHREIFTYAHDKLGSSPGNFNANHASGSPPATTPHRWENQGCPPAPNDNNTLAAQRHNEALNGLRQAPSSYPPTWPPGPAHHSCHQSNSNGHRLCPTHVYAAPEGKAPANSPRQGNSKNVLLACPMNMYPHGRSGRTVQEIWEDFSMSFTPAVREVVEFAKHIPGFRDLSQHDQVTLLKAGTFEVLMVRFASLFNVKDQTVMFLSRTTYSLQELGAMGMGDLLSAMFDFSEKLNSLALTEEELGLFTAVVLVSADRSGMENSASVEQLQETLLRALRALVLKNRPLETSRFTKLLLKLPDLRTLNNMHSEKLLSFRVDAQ
# NR1D1 mod conf: confirmation of modulators of human Rev-erb alpha DNA binding. shares compounds with NR1D1 modulator. AID 1259319. 3,000 tested, 61% active. Rev-erb alpha FITC-DNA binding, fluorescence polarization, 90 min. activation, % at 25 µM;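 active = activation at or above a set limit, or at least 3 SD above the negative control mean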;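 note: 0% = 35 nM protein with DMSO and 100% = 750 nM protein high control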
# RORg counter: RORgamma DNA-binding activity, dose-response counter-screen | shares compounds with NR1D1 modulator | 910 tested, 8% active | purified RORgamma protein-FITC-DNA binding, fluorescence polarization | AID 1259320 | IC50, µM;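 active = Compounds whose fitted half-maximal concentration for disrupting protein-DNA binding is below 10 micromolar; the record names Rev-erb in its text, so the target is in doubt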
# * hit, by the source's call; x = no result given.
SMILES,NR2E3 ag-1,NR2E3 ag-2,PG9 binder,NR1D1 modulator,NR1D1 mod conf,RORg counter
COc1ccc(C(=O)Nc2nc3cc4c(cc3s2)OCO4)c(OC)c1,-59.8,-138.0,5.8,18.7*,11.5*,x
C=C(C)CSc1cc(C)c(C#N)c2nc3ccccc3n12,-0.5,-30.6,1.0,-6.8,x,x
O=C(Nc1cccc(Br)c1)c1cc(S(=O)(=O)N2CCOCC2)cs1,-0.1,-5.0,-0.6,29.5*,5.5,x
Cc1cc(NC(=O)c2ccc(NS(=O)(=O)c3ccc(F)cc3)cc2)no1,x,x,x,0.8,x,x
CC(C)C(=O)N1CC[C@H]2[C@H](CCCN2Cc2ccccc2)C1,x,x,x,6.9,x,x
CCOC(=O)[C@]12CCCCC/C=C\1N(Cc1ccc(OC)cc1)C(=O)[C@H]2CC(=O)NCCCOC,x,x,x,2.6,x,x

# Compound activity (PubChem)
